How the values were obtained:
[1] = AUC (0 to infinity) in Beagle dog at 1 mg/kg, po by LC-MS/MS analysis; assay type: ADME, organism-based, Canis lupus familiaris; parameters: route oral, time infinity, dose 1 mg/kg; conditions: in vivo
How it was run: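 Male animals dosed orally with a suspension in 0.5% MC. Blood was taken into EDTA 2K capillaries and plasma was stored frozen. Plasma was mixed with methanol/acetonitrile (1:1) plus internal standard, centrifuged, and drug was measured by LC-MS/MS. AUC0-inf was obtained by the trapezoidal rule, extrapolated with kel from the terminal phase. t1/2 = ln2/kel.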

fMet-Leu-Phe receptor = molecular target: T1, fMet-Leu-Phe receptor (Mus musculus, UniProt P33766); experiment: Agonist activity at mouse FPR1 expressed in CHO cells assessed as reduction cAMP accumulation incubated for 1 hr by TR-FRET assay; assay type: functional, cell-based
T1 sequence (P33766 whole entry): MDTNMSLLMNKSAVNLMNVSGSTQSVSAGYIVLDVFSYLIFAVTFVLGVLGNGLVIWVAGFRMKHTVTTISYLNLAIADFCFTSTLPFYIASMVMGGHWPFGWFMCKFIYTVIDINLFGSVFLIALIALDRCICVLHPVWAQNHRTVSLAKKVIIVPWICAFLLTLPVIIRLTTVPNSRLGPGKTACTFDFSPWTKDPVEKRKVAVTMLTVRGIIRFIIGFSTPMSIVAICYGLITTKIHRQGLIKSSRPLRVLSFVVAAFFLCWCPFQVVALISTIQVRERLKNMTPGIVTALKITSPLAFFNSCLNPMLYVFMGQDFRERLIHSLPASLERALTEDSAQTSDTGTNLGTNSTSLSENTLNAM

- AUC(0-inf) [1]: 5.7 µM·h
- EC50 (fMet-Leu-Phe receptor): 500 nM
Compound: COc1cc(F)c([C@@H]2CNC(=O)[C@H]2NC(=O)Nc2ccccc2)c(F)c1 [BMS-986235]

— ChEMBL document CHEMBL4725241, “Discovery of BMS-986235/LAR-1219: A Potent Formyl Peptide Receptor 2 (FPR2) Selective Agonist for the Prevention of Heart Failure” (J Med Chem, 2020)
